This excerpt belongs to a sample that is enriched for hits.
GASC1 inh – inhibitors of GASC-1 (KDM4C) histone demethylase, primary screen, biochemical, single concentration HTS; Lysine-specific demethylase 4C (Homo sapiens), Q9H3R0; GST-KDM4C 2-372, H3K9me3 peptide, LANCE TR-FRET; inhibition, % at 12.5 µM; 96,000 compounds, 0.15% hits;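 active = mean replicate inhibition above about 25%, with at least 55% of replicates also reaching it, limit read from the data, passing the limit was not always enough; inconclusive = only one of those two conditions met; inactive = neither condition met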
Target sequence (Q9H3R0 2-372 limits assumed): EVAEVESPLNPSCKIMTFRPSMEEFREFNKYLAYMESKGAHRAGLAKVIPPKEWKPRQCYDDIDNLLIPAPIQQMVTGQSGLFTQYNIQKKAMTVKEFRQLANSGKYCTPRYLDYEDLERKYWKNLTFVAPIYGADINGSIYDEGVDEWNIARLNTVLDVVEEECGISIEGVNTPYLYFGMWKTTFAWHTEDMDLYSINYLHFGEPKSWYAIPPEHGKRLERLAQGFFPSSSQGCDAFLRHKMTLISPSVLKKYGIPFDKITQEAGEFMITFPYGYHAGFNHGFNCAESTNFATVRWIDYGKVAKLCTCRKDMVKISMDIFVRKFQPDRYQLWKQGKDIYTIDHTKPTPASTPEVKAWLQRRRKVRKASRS
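Test system – GST-tagged GASC-1 (JMJD2C) catalytic fragment, aa 2-372 · Medium – HEPES buffer, pH 7.5, plus ascorbate · Reagent – H3K9me3 peptide with Fe(II)/2OG · Compound – one test concentration per compound · Timing – 30 min reaction, 60 min detection, RT · Technique – TR-FRET with Eu antibody and ULight streptavidin, EDTA stop · Read-out basis – inhibition from TR-FRET ratio decrease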
IDH1 mut inh – inhibitors of IDH1 R132H reductase, primary screen, biochemical, plate reader, single point. inhibition, % at 10 µM. Isocitrate dehydrogenase [NADP] cytoplasmic (Homo sapiens), O75874. 70,000 compounds, 0.18% hits. diaphorase/resazurin fluorescence, 60 min; in the data active = inhibition above about 34%; inconclusive = no clear call, values can overlap the other calls; inactive = below about 11%;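 note: 0% = DMSO and 100% = no enzyme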
* marks the source's active call; other numbers are inactive results; ? = inconclusive; nt = not tested or not shown.

SMILES | GASC1 inh | IDH1 mut inh
O=[N+]([O-])c1ccc(S(=O)(=O)NCc2cccnc2)cc1 | nt | 0
COc1ccc(NC(=O)Nc2ccc3c(c2)CC(=O)N([C@@H](C)CO)C[C@@H](C)[C@@H](CN(C)C(=O)Nc2ccccc2)O3)cc1 | 0 | 4
O=C(COc1ccc(I)cc1)NCc1ccco1 | nt | 1
CN(C)c1ccc2c(c1)[C@H]1C[C@H](CC(=O)NCc3ccccc3)O[C@@H](CO)[C@H]1O2 | 36* | -2
COc1cc(/C=C/C(=O)CC(=O)/C=C/c2ccc(O)c(OC)c2)ccc1O | nt | 0
COc1ccccc1S(=O)(=O)N[C@H]1CC[C@H](CCNC(=O)C2CCCCC2)O[C@@H]1CO | 0 | 0
CC(=O)c1ccc(NC(=O)CSc2nc(-c3ccccc3)cc(=O)[nH]2)cc1 | nt | 0
C=C1[C@@H]2CC[C@H]3[C@@]4(C)C(C[C@H](OC(=O)[C@]5(C)O[C@@H]5C)[C@]3(C2)[C@@H]1OC(C)=O)[C@](C)(C(=O)OC)CC[C@H]4OC(C)=O (stereo partly specified) | nt | 1
Cc1ccc(N(CC(=O)Nc2ccc(F)c(Cl)c2)S(C)(=O)=O)cc1 | nt | 0
COc1ccc(C#Cc2cnc3c(c2)C(=O)N([C@H](C)CO)C[C@@H](C)[C@@H](CN(C)C)O3)cc1 | -1 | 0
Cc1cc(N)n(-c2ccc(Oc3ccccc3)cc2S(=O)(=O)O)n1 | nt | -1
COc1ccc(NC(=O)Nc2ccc3c(c2)CC(=O)N([C@H](C)CO)C[C@H](C)[C@@H](CN(C)C(=O)Nc2ccccc2)O3)cc1 | -3 | 0
O=C(CN1CCOCC1)NCC[C@H]1CC[C@H](NC(=O)Nc2ccc(F)cc2)[C@H](CO)O1 | 69* | 73*
C[C@@H]1CN([C@@H](C)CO)C(=O)c2cc(C#CCc3ccccc3)cnc2O[C@@H]1CN(C)Cc1ccc(C(=O)O)cc1 | -2 | 1
COc1ccc(NC(=O)N(C)C[C@H]2Oc3ccc(NC(=O)Nc4ccccc4)cc3CC(=O)N([C@H](C)CO)C[C@@H]2C)cc1 | 42* | 1
Cc1ccc(S(=O)(=O)NCCC(=O)Oc2ccc3c(=O)c(-c4ccc(F)cc4)coc3c2)cc1 | nt | 6
Cc1noc(C)c1S(=O)(=O)N(C)C[C@H]1Oc2ccc(NS(=O)(=O)c3ccccc3)cc2CC(=O)N([C@H](C)CO)C[C@@H]1C | 45* | 21
O=C(O)CNc1ncnc2oc(-c3ccccc3)c(-c3ccccc3)c12 | nt | 2
COc1ccccc1-c1cnc2c(c1)C(=O)N([C@H](C)CO)C[C@H](C)[C@@H](CN(C)C)O2 | 3 | -1
Cc1ccc(OCC(=O)NC(=S)Nc2cc(-c3nc4ncccc4o3)ccc2Cl)cc1 | nt | 0
COCCNC(=O)C[C@H]1C[C@H]2c3cc(NC(=O)c4ccc5c(c4)OCO5)ccc3O[C@H]2[C@@H](CO)O1 | 54* | 16
COC(=O)/C=C/c1cc(O)ccc1O | nt | 89*
CC(C)Sc1nc2sc3c(c2c2nnc(SCC(=O)c4ccccc4)n12)CCCC3 | nt | 1
Cc1cccc(NC(c2ccc([N+](=O)[O-])cc2)c2ccc3ccc(C)nc3c2O)n1 (stereo unspecified) | nt | 0
O=C(N[C@H]1CC[C@H](CCNS(=O)(=O)Cc2ccccc2)O[C@H]1CO)c1ccc2c(c1)OCO2 | 35* | 5
SMILES | GASC1 inh | IDH1 mut inh
CCn1c(SCC(=O)Nc2ccc(Br)c(Cl)c2)nnc1-c1ccccc1F | nt | 0
Cc1ccc(NC(=O)CSc2nc3c(c(C(F)(F)F)n2)CCCC3)cc1C | nt | 0
Cc1cc(I)ccc1NC(=O)CN(c1cccc(C(F)(F)F)c1)S(C)(=O)=O | nt | 0
CN(C)c1ccc2c(c1)[C@@H]1C[C@@H](CC(=O)N3CCCCC3)O[C@H](CO)[C@@H]1O2 | 24 | nt
CN1C(=O)c2cc(NC(=O)C3CC3)ccc2OC[C@H]2O[C@@H](CC(=O)O)CC[C@@H]21 | 44* | nt
Cc1cc(C(C)(C)C)c(O)c(C(C)(C)C)c1 | nt | -1
COc1ccccc1-c1cnc2c(c1)C(=O)N([C@H](C)CO)C[C@@H](C)[C@H](CN(C)C)O2 | 33* | 16
C/C=C/c1ccc2c(c1)O[C@@H](CN(C)Cc1ccncc1)[C@@H](C)CN([C@@H](C)CO)S2(=O)=O | 1 | 2
CCCNC(=O)C[C@H]1C[C@@H]2c3cc(N(C)C)ccc3O[C@@H]2[C@@H](CO)O1 | 31* | -10
CCCNC(=O)C[C@H]1C[C@H]2c3cc(N(C)C)ccc3O[C@H]2[C@H](CO)O1 | 49* | nt
Cc1cc(O)cc(Oc2cc(C)cc(O)c2O)c1 | nt | 56*
Cc1ccccc1S(=O)(=O)NCC[C@H]1CC[C@@H](NC(=O)C2CCCCC2)[C@@H](CO)O1 | -2 | 0
Cc1ccc(C)c(NC(=O)CSc2nnc(-c3ccncc3)n2-c2ccc(F)cc2)c1 | nt | 0
O=C(O)C[C@@H]1C[C@H]2c3cc(NC(=O)Nc4ccccc4F)ccc3O[C@H]2[C@H](CO)O1 | 3 | -2
CN(C)c1ccc2c(c1)[C@@H]1C[C@@H](CC(=O)NCc3ccccc3)O[C@H](CO)[C@@H]1O2 | 25 | -3
C/C=C/c1ccc2c(c1)O[C@@H](CN(C)C(=O)Cc1cccnc1)[C@H](C)CN([C@H](C)CO)S2(=O)=O | 1 | 12
COc1ccc(S(=O)(=O)Nc2ccc3c(c2)[C@H]2C[C@@H](CC(=O)NCC4CC4)O[C@@H](CO)[C@H]2O3)cc1 | 0 | 0
CCOc1cc(C)c(Cl)cc1S(=O)(=O)NCc1ccccn1 | nt | -1
COCCOC(=O)N1C(=O)[C@@]2(c3ccccc31)[C@H](C(=O)NC[C@H](O)c1ccccc1)[C@H]1C(=O)O[C@H](c3ccccc3)[C@H](c3ccccc3)N1[C@@H]2c1ccc(OCCO)cc1 | nt | 0
Cc1nn(C(C)(C)C)c(OC(=O)c2ccc(Cl)cc2)c1S(=O)(=O)c1ccccc1 | nt | 0
COc1ccc(NC(=O)N(C)C[C@@H]2Oc3ccc(NC(=O)Nc4ccccc4)cc3CC(=O)N([C@@H](C)CO)C[C@H]2C)cc1 | 25 | 59*
COC(=O)C[C@@H]1C[C@@H]2c3cc(NC(=O)Nc4ccccc4F)ccc3O[C@@H]2[C@@H](CO)O1 | 41* | 81*
COCc1cn(CC[C@H]2CC[C@H](NC(=O)Nc3ccc(OC)cc3)[C@H](CO)O2)nn1 | 89* | 89*
CO[C@H]1CN(C)C(=O)c2ccc(NS(=O)(=O)c3cccc(Cl)c3)cc2OC[C@@H](C)NC[C@@H]1C | 0 | 0
Cc1c(C(=O)C2C(=O)C(=O)N(Cc3cccnc3)C2c2ccccn2)cnn1-c1ccccc1 (stereo unspecified) | nt | 0
CCN(CC(=O)Nc1ccc(F)c(Cl)c1)S(=O)(=O)c1ccc2ccccc2c1 | nt | 0
O=S(c1ccccc1)c1ccc2nnnn2n1 (stereo unspecified) | nt | 62*

From PubChem
